# Bioassay records as filed in PubChem.
# Rows were chosen to be rich in hits. Some 2.5% of all compounds tested hit in one or more screens of this group.
# MC4R antagonist = human MC4R antagonism in cAMP assay | P32245 | MC4R-expressing cells, MTII-stimulated cAMP, LANCE TR-FRET | inhibition, % at 6.5 µM | actives 0.48% (n = 360,000) | AID 540295;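 active = inhibition above its plate's cutoff, the mean of tested wells on that plate plus 3 SD, cut at about 29% in these data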;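 also: 0% = Melanotan II alone and 100% = Melanotan II plus saturating MCL0020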
#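 Material – human MC4R-expressing U2OS cells · Repeats – no replicates · Detection – TR-FRET with Eu-cAMP and labeled anti-cAMP, 671 nm · Times – compound 30 min, challenge 1 h, detection 1 h · Compound – single nominal compound dose of 6.5 µM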
# NTR1 agonist = NTR1 (human) agonism; P30989; NTR1-U2OS beta-arrestin-GFP spot imaging, agonist mode; activation, % at 20 µM; actives 0.17% (n = 330,000); AID 493036;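 active = activation at or above 40% of the spot to cytoplasm intensity ratio, with at least 20 cells analyzed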;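 also: 0% = DMSO without peptide and 100% = 100 nM NTR1 peptide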
# A1 inh = inhibitors of the anti-apoptotic protein A1, read as caspase activation. MEF A1-2A-BIM cells, Caspase-Glo 3/7 luminescence, 3 h; percent of clofoctol response, vehicle zero. caspase activation, % (concentration not given with the values). actives 0.066% (n = 330,000). AID 2462;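 active = over half of replicate activation scores above 10%, or exactly half above 10 with the replicate mean above 10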
# MC4R barr agon = human MC4R agonism via beta-arrestin; U2OS MC4R beta-arrestin complementation, luminescence; percent of melanotan II response, DMSO zero; activation, % at 8.9 µM; actives 0.98% (n = 360,000); AID 540308;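 active = activation above a per-plate cutoff, the mean activation of sample wells on that plate plus 3 SD, cut at about 8% in these data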
# HGIII-sPLA2 inh = Inhibits HGIII-sPLA2 liposome hydrolysis, primary screen | inhibition, % at 12.2 µM | AID 743126 | actives 0.56% (n = 370,000) | QFRET BODIPY PC-A2 liposome hydrolysis, fluorescence | Q9NZ20;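 active = inhibition above mean plus 3 SD of compounds lying within the high and low control bounds, cut at about 19% in these data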;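 also: 0% = median of test compound wells and 100% = no enzyme DMSO wells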
# Target sequence (Q9NZ20 whole entry, looked up): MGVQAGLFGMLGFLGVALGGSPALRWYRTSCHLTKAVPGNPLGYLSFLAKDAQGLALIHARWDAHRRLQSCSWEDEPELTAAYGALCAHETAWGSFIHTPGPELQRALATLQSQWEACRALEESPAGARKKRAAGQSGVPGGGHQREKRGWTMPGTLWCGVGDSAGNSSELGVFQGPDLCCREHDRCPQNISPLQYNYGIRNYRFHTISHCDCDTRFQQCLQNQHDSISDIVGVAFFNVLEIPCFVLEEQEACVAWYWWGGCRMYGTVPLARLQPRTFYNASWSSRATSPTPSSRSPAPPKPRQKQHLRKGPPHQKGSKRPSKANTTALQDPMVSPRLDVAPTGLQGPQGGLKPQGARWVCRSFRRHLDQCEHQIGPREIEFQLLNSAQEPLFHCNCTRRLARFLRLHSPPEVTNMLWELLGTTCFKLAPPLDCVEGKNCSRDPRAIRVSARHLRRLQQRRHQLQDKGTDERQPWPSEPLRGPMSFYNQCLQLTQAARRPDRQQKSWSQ
# Granule exo inh = blocks lytic granule exocytosis; inhibition, % at 10 µM; TALL-104 LAMP-1 surface exposure, flow cytometry; cells stimulated with thapsigargin and PMA; actives 0.66% (n = 360,000); AID 651702;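 active = inhibition above about 55%, limit read from the data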
# sPLA2 confirm = human GIII-sPLA2 inhibition, confirmation; shares compounds with HGIII-sPLA2 inh; inhibition, % at 12.2 µM; recombinant hGIII-sPLA2, BODIPY PC-A2 QFRET fluorescence; AID 743280; actives 34% (n = 2,000);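 active = mean inhibition across triplicates above the hit cutoff set in the earlier primary screen, cut at about 19% in these data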;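 also: 0% = enzyme with DMSO and 100% = DMSO wells lacking enzyme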
# 535nm interf = optically interferes with 535nm fluorescence in sPLA2 counter-screen. BODIPY FL product fluorescence interference, QFRET. inhibition, % at 12.2 µM. AID 743282. shares compounds with HGIII-sPLA2 inh. actives 8.5% (n = 2,000);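 active = average inhibition above the solvent-only control mean plus 3 SD, cut at about 6% in these data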;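 also: 0% = DMSO with substrate plus product and 100% = DMSO with substrate alone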
# 535nm interf DR = 535nm optical interference dose response, HGIII-sPLA2 counter-screen | shares compounds with HGIII-sPLA2 inh | BODIPY FL product fluorescence interference, cell-free | IC50, µM | 240 tested, under 10 active | AID 743455;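 active = IC50 at or below 10 µM; inactive = IC50 above 10 µM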
# Starred values were filed as active, the others as inactive; . = no result shown.
SMILES,MC4R antagonist,NTR1 agonist,A1 inh,MC4R barr agon,HGIII-sPLA2 inh,Granule exo inh,sPLA2 confirm,535nm interf,others
COc1ccc(N2CCN(C(=S)Nc3cc(C)ccc3C)CC2)cc1,0.8,0.6,-0.6,-0.4,21.1*,1.0,14.7,-6.1,
CC(=O)Nc1ccc(-c2csc(NNC(=O)c3ccc(C)cc3)n2)cc1,14.1,-1.1,1.7,-4.7,30.2*,2.4,22.9*,-0.5,
CCNC(=S)NNc1nnc(-c2ccccc2)c(-c2ccccc2)n1,0.5,1.0,-0.1,0.0,24.2*,-4.8,50.4*,0.3,535nm interf DR=>122
Cc1csc2c(=O)sc(NC(=O)c3ccco3)nc12,-2.6,1.1,-1.4,-0.7,3.6,3.6,.,.,
OCC1(CCOc2ccccc2)CCN(Cc2ccccc2OC(F)F)CC1,15.6,1.4,0.2,2.3,-4.3,12.2,.,.,
Cc1ccc(-c2nnc(Nc3ccc(CC(N)=O)cc3)c3ccccc23)cc1S(=O)(=O)NCC1CCCO1 (stereo unspecified),15.2,0.2,0.5,-0.3,19.3*,0.0,-2.7,-26.0,
CCCCS(=O)(=O)N1CCCc2nc(-c3ccc(OC)cc3)ccc21,.,.,.,.,-1.7,.,.,.,
CCN(CC)c1ccc(C=Nc2ccccc2C)c(O)c1,0.0,1.7,-0.5,-1.6,20.2*,-7.3,9.7,-3.2,
O=C(OCc1ccc(CSc2nnc(-c3cccc4ccccc34)o2)cc1)c1ccc(F)cc1,.,.,.,.,12.6,.,.,.,
Cc1[nH]nc(NCCO)c1[N+](=O)[O-],6.0,-0.3,0.4,-2.8,4.3,-0.9,.,.,
Cc1ccc(C(C)C)cc1OCC(=O)NC1CCCCCCC1,1.4,13.6,-0.2,-1.2,3.6,41.4,.,.,
Cc1cccc(C)c1NC(=S)NC1CCCCC1,20.9,2.5,-0.5,0.0,24.4*,-2.0,21.4*,-4.5,
N=C(N)SCc1ncccc1O,19.7,-0.1,-0.6,1.6,.,0.1,.,.,
Cc1onc(-c2ccccc2)c1C(=O)NC(=S)NNC(=O)c1cc(-c2ccc(F)cc2)n[nH]1,10.3,-1.0,0.1,-2.8,28.8*,0.4,41.5*,-15.8,
C/C(=N\NC(=S)NC(C)C)c1ccc(Cl)c([N+](=O)[O-])c1,14.4,6.6,0.3,3.1,19.9*,-7.5,19.3*,5.3,
Cn1c(=O)c(C(=O)NNC(=O)c2ccccc2Br)c(O)c2ccccc21,-5.4,-0.1,2.9,0.4,29.8*,-2.5,1.6,3.8,
CC(C)(C)OC(=O)CNC(=O)c1nc[nH]c1C(=O)NCc1ccccc1,3.9,0.3,0.8,1.1,-5.9,-5.9,.,.,
CC[C@H](CCC(=O)N(c1ccccc1)c1ccccc1)c1ccc(C)cc1,.,.,.,.,2.2,.,.,.,
CCN(CC)c1ccc(NC(=O)c2ccc3c(c2)OCO3)cc1,-11.8,0.0,-3.0,1.0,19.6*,-2.5,18.6,-3.9,
O=C1c2ccccc2C(=O)N1c1cccc2cccnc12,-1.0,1.2,0.1,-0.2,22.3*,2.6,-1.8,-5.8,
CCCC(=O)NC(NC(=S)Nc1ccc(S(N)(=O)=O)cc1)C(Cl)(Cl)Cl (stereo unspecified),16.3,5.7,0.5,-1.5,-12.0,31.5,.,.,
Nc1ccc(-c2cc(-c3ccc(N)cc3)nc(-c3ccccc3)n2)cc1,-2.9,2.3,0.1,4.7,-63.3,-1.3,.,.,
CC[C@@H](C)[C@H](NC(=O)OC(C)(C)C)c1nnc(S(=O)(=O)Cc2cc(C)ccc2C)o1,22.0,-0.9,-1.0,-3.0,-13.0,1.6,.,.,
CC(C)(C)OC(=O)/C=C/[C@@H](CC1CCCC1)Sc1ccc(C(C)(C)C)cc1,.,.,.,.,6.0,.,.,.,
COC(=O)[C@]12C[C@H](CC(=O)N3CCN(C(=O)C4CC4)CC3)C(=O)N(Cc3ccco3)C1=C[C@H](C(C)(C)C)O[C@@H]2C,.,.,.,.,16.8,.,.,.,
SMILES,MC4R antagonist,NTR1 agonist,A1 inh,MC4R barr agon,HGIII-sPLA2 inh,Granule exo inh,sPLA2 confirm,535nm interf,others
CN(Cc1ccccc1)S(=O)(=O)c1ccc(NC(=O)C2CCCO2)cc1 (stereo unspecified),20.6,0.1,-1.7,1.0,23.4*,-2.3,-4.7,-13.8,
CC(C)(C)NC(=S)NNC(=O)c1ccccc1Cl,8.8,-0.2,0.2,-2.0,21.8*,6.7,23.1*,-4.6,
O=C(c1ccccc1[N+](=O)[O-])N1N=C(c2ccccc2)CC1(O)C(F)(F)F (stereo unspecified),2.7,-0.5,0.2,-0.2,-6.6,-1.6,.,.,
CC(C)(C)CCNc1nc(-c2ccccn2)nnc1-c1ccccc1,.,.,.,.,-1.4,.,.,.,
CC(C)(CO)CNc1ccn2nccc2n1,-3.0,.,.,-0.6,21.5*,-3.8,0.3,-1.6,
N#CCCN1CCCc2cc(N=Nc3ccc(C(F)(F)F)cc3)ccc21,22.8,0.1,-0.7,-3.1,23.1*,34.5,24.2*,8.4*,
Cc1ccc(C2CC2C(=O)NNC(=S)Nc2ccc(Cl)cc2)cc1 (stereo unspecified),13.0,-1.6,0.4,-0.8,20.7*,-2.6,8.7,11.6*,
C=CCN=c1scc(-c2ccco2)n1/N=C/c1ccc(O)c(O)c1O,0.6,3.5,-4.0,2.7,23.9*,4.5,37.4*,-1.4,535nm interf DR=>122
CC(CSc1nnnn1-c1ccccc1)Cn1c(N2CCCC2)nc2c1c(=O)[nH]c(=O)n2C (stereo unspecified),7.5,1.9,1.8,3.2,20.8*,0.2,-0.3,-20.8,
CC(C)CNC(=O)COc1ccc2c3c(c(=O)oc2c1)CCC3,6.3,1.1,0.3,-1.0,21.1*,-2.6,-1.9,-4.8,
CC1CCCN(S(=O)(=O)c2ccc(NC(=O)Cn3nnc(-c4ccccc4F)n3)cc2)C1 (stereo unspecified),3.8,2.8,0.2,2.9,-63.3,1.1,.,.,
COc1cc2c(cc1OC)C1(C)N(CC2)C(C(C)=O)=NN1c1ccc(Cl)cc1 (stereo unspecified),0.1,2.6,-0.3,-0.3,19.7*,-2.1,9.3,-4.6,
O=S(=O)(O)c1ccc(O)c2cc(Nc3ccccc3)ccc12,6.5,.,.,-1.3,25.0*,-1.4,11.0,1.0,
O=C(Cc1cnn(-c2ccccc2)c1)c1ccc(O)c(O)c1O,-5.6,-0.4,-0.5,-4.4,24.1*,-0.8,15.1,-4.0,
COc1cccc(N=Nc2ccc(O)c3ncccc23)c1,-11.2,3.9,-8.3,-6.5,24.8*,7.9,51.2*,14.0*,
